Results taken from ChEMBL document CHEMBL1821649, “Synthesis, characterization of some benzazoles bearing pyridine moiety: search for novel anticancer agents” (2011).

What was measured:
Type in all cases: functional
COLO 205 = experiment: Antitumor activity against human COLO205 cells after 48 hrs by SRB assay; conditions: COLO 205, 48 h
Summary of the method: (§1)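 NCI-60 human tumour cell panel run under the National Cancer Institute Drug Evaluation Branch protocol. Compounds passing a single-dose prescreen were retested on all lines at five 10-fold dilutions. Growth was expressed as percent growth of treated cells. Response parameters were GI50 (molar concentration giving 50% growth inhibition), TGI (total growth inhibition) and LC50 (median lethal concentration).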

NCI-H460 = experiment: Antitumor activity against human NCI-H460 cells after 48 hrs by SRB assay; conditions: NCI-H460, 48 h; summary of the method: as §1
NCI-H23 = experiment: Antitumor activity against human NCI-H23 cells after 48 hrs by SRB assay; conditions: NCI-H23, 48 h; summary of the method: as §1
NCI-H522 = experiment: Antitumor activity against human NCI-H522 cells after 48 hrs by SRB assay; conditions: NCI-H522, 48 h; summary of the method: as §1
HOP-92 = experiment: Antitumor activity against human HOP92 cells after 48 hrs by SRB assay; conditions: HOP-92, 48 h; summary of the method: as §1
MOLT-4 = experiment: Antitumor activity against human MOLT4 cells after 48 hrs by SRB assay; conditions: MOLT-4, 48 h; summary of the method: as §1
SNB-75 = experiment: Antitumor activity against human SNB75 cells after 48 hrs by SRB assay; conditions: SNB-75, 48 h; summary of the method: as §1
U-251 = experiment: Antitumor activity against human U251 cells after 48 hrs by SRB assay; conditions: U-251, 48 h
Summary of the method: (§2)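 NCI-60 human cancer cell line panel run under the NCI Drug Evaluation Branch protocol. Compounds were first screened at a single dose. Those meeting preset inhibition thresholds were retested at five 10-fold dilutions. Output was percent growth of treated cells, given as % growth inhibition. GI50, TGI and LC50 values were derived from the five-dose data.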

OVCAR-4 = experiment: Antitumor activity against human OVCAR4 cells after 48 hrs by SRB assay; conditions: OVCAR-4, 48 h; summary of the method: as §1
OVCAR-3 = experiment: Antitumor activity against human OVCAR3 cells after 48 hrs by SRB assay; conditions: OVCAR-3, 48 h; summary of the method: as §1
OVCAR-5 = experiment: Antitumor activity against human OVCAR5 cells after 48 hrs by SRB assay; conditions: OVCAR-5, 48 h; summary of the method: as §1
IGROV-1 = experiment: Antitumor activity against human IGROV1 cells after 48 hrs by SRB assay; conditions: IGROV-1, 48 h; summary of the method: as §1
NCI/ADR-RES = experiment: Antitumor activity against human NCI/ADR-RES cells after 48 hrs by SRB assay; summary of the method: as §1
SK-OV-3 = experiment: Antitumor activity against human SKOV3 cells after 48 hrs by SRB assay; conditions: SK-OV-3, 48 h; summary of the method: as §1
SK-MEL-5 = experiment: Antitumor activity against human SK-MEL-5 cells after 48 hrs by SRB assay; conditions: SK-MEL-5, 48 h; summary of the method: as §1
SK-MEL-28 = experiment: Antitumor activity against human SK-MEL-28 cells after 48 hrs by SRB assay; conditions: SK-MEL-28, 48 h; summary of the method: as §1
A498 = experiment: Antitumor activity against human A498 cells after 48 hrs by SRB assay; conditions: A498, 48 h; summary of the method: as §1
ACHN = experiment: Antitumor activity against human ACHN cells after 48 hrs by SRB assay; summary of the method: as §1
SN12C = experiment: Antitumor activity against human SN12C cells after 48 hrs by SRB assay; summary of the method: as §1
DU-145 = experiment: Antitumor activity against human DU145 cells after 48 hrs by SRB assay; conditions: DU-145, 48 h; summary of the method: as §1
MCF7 = experiment: Antitumor activity against human MCF7 cells after 48 hrs by SRB assay; conditions: MCF7, 48 h; summary of the method: as §1
MDA-MB-231 = experiment: Antitumor activity against human MDA-MB-231 cells after 48 hrs by SRB assay; conditions: MDA-MB-231, 48 h; summary of the method: as §1
[1] = Antitumor activity against human Hs 578T cells after 48 hrs by SRB assay; summary of the method: as §1
BT-549 = experiment: Antitumor activity against human BT549 cells after 48 hrs by SRB assay; conditions: BT-549, 48 h; summary of the method: as §1
T47D = experiment: Antitumor activity against human T47D cells after 48 hrs by SRB assay; summary of the method: as §2
MDA-MB-468 = experiment: Antitumor activity against human MDA-MB-468 cells after 48 hrs by SRB assay; conditions: MDA-MB-468, 48 h; summary of the method: as §1
[2] = Antitumor activity against human […] cells after 48 hrs by SRB assay; summary of the method: as §1
RXF 393 = experiment: Antitumor activity against human RXF393 cells after 48 hrs by SRB assay; conditions: RXF 393, 48 h; summary of the method: as §1
SF-539 = experiment: Antitumor activity against human SF539 cells after 48 hrs by SRB assay; conditions: SF-539, 48 h; summary of the method: as §1
SF-295 = experiment: Antitumor activity against human SF295 cells after 48 hrs by SRB assay; conditions: SF-295, 48 h; summary of the method: as §1
HCT-116 = experiment: Antitumor activity against human HCT116 cells after 48 hrs by SRB assay; conditions: HCT-116, 48 h; summary of the method: as §1
[3] = read-out: LC50 (the source's name)

In the case of `COc1ccc(-c2c(C#N)cnc(N)c2-c2nc3cc(C)c(C)cc3[nH]2)cc1`, the GI50 (COLO 205) is reported as 7.78 µM, the LC50 (COLO 205) is reported as greater than 100 µM and the TGI (COLO 205) is reported as 63.7 µM. The GI50 (NCI-H460) was 18.1 µM, the LC50 (median lethal concentration) (NCI-H460) was greater than 100 µM and the TGI (NCI-H460) was greater than 100 µM. It also gave a GI50 (NCI-H23) of 5.37 µM, an LC50 (NCI-H23) greater than 100 µM and a TGI (NCI-H23) of 33.3 µM. For the same molecule, the LC50 (NCI-H522) was greater than 100 µM, the GI50 (HOP-92) was 2.65 µM and the LC50 (HOP-92) was greater than 100 µM. The TGI (HOP-92) was 16.3 µM, the GI50 (MOLT-4) was greater than 100 µM and the LC50 (MOLT-4) was greater than 100 µM. It also gave a TGI (MOLT-4) greater than 100 µM, a GI50 (SNB-75) of 2.36 µM and an LC50 (SNB-75) of 32.4 µM. For the same molecule, the TGI (SNB-75) was 8.19 µM, the GI50 (U-251) was 3.65 µM and the TGI (U-251) was 12.7 µM. The CC50 (U-251; [3]) was 53.9 µM, the GI50 (OVCAR-4) was 22.5 µM and the TGI (OVCAR-4) was greater than 100 µM. It also gave a CC50 (OVCAR-4; [3]) greater than 100 µM, a GI50 (OVCAR-3) of 14.8 µM and a TGI (OVCAR-3) of 30.4 µM. It also gave a CC50 (OVCAR-3; [3]) of 62.2 µM, a GI50 (OVCAR-5) of 52.4 µM and a TGI (OVCAR-5) greater than 100 µM. It also gave a CC50 (OVCAR-5; [3]) greater than 100 µM, a GI50 (IGROV-1) of 16 µM and an LC50 (IGROV-1) greater than 100 µM. It also gave a TGI (IGROV-1) greater than 100 µM, a GI50 (NCI/ADR-RES) of 6.84 µM and a TGI (NCI/ADR-RES) greater than 100 µM. It also gave a CC50 (NCI/ADR-RES; [3]) greater than 100 µM, a GI50 (SK-OV-3) of 4.84 µM and an LC50 (SK-OV-3) of 59.6 µM. The TGI (SK-OV-3) was 18.4 µM, the GI50 (SK-MEL-5) was 8.78 µM and the LC50 (SK-MEL-5) was greater than 100 µM. It also gave a TGI (SK-MEL-5) greater than 100 µM, a GI50 (SK-MEL-28) of 17.2 µM and an LC50 (median lethal concentration) (SK-MEL-28) greater than 100 µM. For the same molecule, the TGI (SK-MEL-28) was greater than 100 µM, the GI50 (A498) was 10.7 µM and the TGI (A498) was 63.6 µM. For the same molecule, the CC50 (A498; [3]) was greater than 100 µM, the GI50 (ACHN) was 3.98 µM and the TGI (ACHN) was greater than 100 µM. For the same molecule, the CC50 (ACHN; [3]) was greater than 100 µM, the GI50 (SN12C) was 25.4 µM and the TGI (SN12C) was greater than 100 µM. For the same molecule, the CC50 (SN12C; [3]) was greater than 100 µM, the GI50 (DU-145) was 6.92 µM and the TGI (DU-145) was 23.8 µM. For the same molecule, the CC50 (DU-145; [3]) was 61.8 µM, the GI50 (MCF7) was 6.34 µM and the TGI (MCF7) was greater than 100 µM. It also gave a CC50 (MCF7; [3]) greater than 100 µM, a GI50 (MDA-MB-231) of 8.28 µM and a TGI (MDA-MB-231) greater than 100 µM. The CC50 (MDA-MB-231; [3]) was greater than 100 µM, the GI50 [1] was 5.87 µM and the TGI [1] was greater than 100 µM. For the same molecule, the CC50 [1, 3] was greater than 100 µM, the GI50 (BT-549) was 30.6 µM and the TGI (BT-549) was greater than 100 µM. The CC50 (BT-549; [3]) was greater than 100 µM, the GI50 (T47D) was 15.4 µM and the TGI (T47D) was greater than 100 µM. The CC50 (T47D; [3]) was greater than 100 µM, the GI50 (MDA-MB-468) was 6.22 µM and the TGI (MDA-MB-468) was 23.1 µM. It also gave a CC50 (MDA-MB-468; [3]) of 68 µM, a GI50 [2] of 9.8 µM and a TGI [2] of 65.7 µM. For the same molecule, the CC50 [2, 3] was greater than 100 µM, the GI50 (RXF 393) was 6.68 µM and the TGI (RXF 393) was 20.4 µM. It also gave a CC50 (RXF 393; [3]) of 54.1 µM, a GI50 (SF-539) of 11.5 µM and a TGI (SF-539) of 41.9 µM. For the same molecule, the CC50 (SF-539; [3]) was greater than 100 µM, the GI50 (SF-295) was 6.41 µM and the TGI (SF-295) was 23.4 µM. For the same molecule, the CC50 (SF-295; [3]) was 68.2 µM, the GI50 (HCT-116) was 4.63 µM and the TGI (HCT-116) was greater than 100 µM. The CC50 (HCT-116; [3]) was greater than 100 µM.
